Results taken from ChEMBL document CHEMBL4043075, “Development of Fluorinated Analogues of Perhexiline with Improved Pharmacokinetic Properties and Retained Efficacy” (J Med Chem, 2017).

Legend:
[1] = Half life in human liver microsomes at 3 uM up to 45 mins in presence of NADPH by LC-MS/MS analysis; type: ADME, microsome
[2] = Half life in Sprague-Dawley rat liver microsomes at 3 uM up to 45 mins in presence of NADPH by LC-MS/MS analysis; type: ADME, microsome
[3] = Stability of the compound in pH 7.4 PBS buffer at 37 degC after 1 hr; type: physicochemical; conditions: pH 7.4, 1 h
Method in brief: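 Compound incubated 1 h in pH 7.4 PBS at 37 °C, then checked for decomposition.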

[4] = molecular target: T1, Carnitine O-palmitoyltransferase 1, muscle isoform (Rattus norvegicus, UniProt Q63704); test: Inhibition of Wistar rat heart mitochondrial CPT-1 assessed as reduction in conversion of palmitoyl CoA and L-carnitine into palmitoylcarnitine preincubated for 3 mins followed by L-carnitine and palmitoyl CoA addition measured for 3.5 mins by spectrophotometric analysis
T1 sequence (Q63704 whole entry): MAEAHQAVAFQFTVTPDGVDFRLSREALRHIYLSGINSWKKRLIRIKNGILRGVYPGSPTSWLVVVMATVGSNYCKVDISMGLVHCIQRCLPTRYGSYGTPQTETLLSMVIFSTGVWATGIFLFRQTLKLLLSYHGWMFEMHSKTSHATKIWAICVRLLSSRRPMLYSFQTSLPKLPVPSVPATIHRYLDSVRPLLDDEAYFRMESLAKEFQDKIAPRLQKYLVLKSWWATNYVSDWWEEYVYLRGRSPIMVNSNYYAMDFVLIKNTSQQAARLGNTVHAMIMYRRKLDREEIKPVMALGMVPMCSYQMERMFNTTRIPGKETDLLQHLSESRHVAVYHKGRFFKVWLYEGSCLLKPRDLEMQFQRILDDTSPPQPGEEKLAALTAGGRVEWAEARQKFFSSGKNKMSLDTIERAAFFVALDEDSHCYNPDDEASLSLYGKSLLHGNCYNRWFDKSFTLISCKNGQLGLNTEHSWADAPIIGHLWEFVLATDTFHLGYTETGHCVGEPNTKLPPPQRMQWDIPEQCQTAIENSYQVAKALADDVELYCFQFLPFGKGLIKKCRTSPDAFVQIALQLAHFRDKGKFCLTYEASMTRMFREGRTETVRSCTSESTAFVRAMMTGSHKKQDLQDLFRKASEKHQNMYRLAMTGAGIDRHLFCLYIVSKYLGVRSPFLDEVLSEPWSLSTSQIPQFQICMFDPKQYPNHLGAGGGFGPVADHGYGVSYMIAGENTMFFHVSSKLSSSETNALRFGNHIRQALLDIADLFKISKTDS

CYP2D6 = CYP2D6 (Homo sapiens, UniProt P10635); test: Drug metabolism assessed as human CYP2D6-mediated compound degradation by measuring half life at 5 uM up to 45 mins in presence of NADPH by LC-MS/MS analysis; type: ADME
[5] = Drug uptake in BALB/c mouse myocardium at 10 mg/kg, po administered via gavage every 24 hrs for 7 days measured 1 hr post last dose by LC-MS/MS analysis; type: ADME, organism-based; conditions: read-out: Drug uptake
Method in brief: (§1)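 Male BALB/c mice, daily oral gavage at 10 mg/kg. Plasma and myocardium sampled 1, 4, 8 and 24 h after dosing, n = 3 per timepoint. […] Myocardium:plasma ratios taken from drug concentration or from AUC. Student's t-test used.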

[6] = Plasma concentration in BALB/c mouse at 10 mg/kg, po administered via gavage every 24 hrs for 7 days measured at 1 hr post last dose by LC-MS/MS analysis; type: ADME, organism-based; method in brief: as §1
[7] = Plasma concentration in BALB/c mouse at 10 mg/kg, po administered via gavage every 24 hrs for 7 days measured 4 hrs post last dose by LC-MS/MS analysis; type: ADME, organism-based; method in brief: as §1
[8] = Plasma concentration in BALB/c mouse at 10 mg/kg, po administered via gavage every 24 hrs for 7 days measured 8 hrs post last dose by LC-MS/MS analysis; type: ADME, organism-based; method in brief: as §1
[9] = Drug uptake in BALB/c mouse myocardium at 10 mg/kg, po administered via gavage every 24 hrs for 7 days measured 4 hrs post last dose by LC-MS/MS analysis; type: ADME, organism-based; conditions: read-out: Drug uptake; method in brief: as §1
[10] = Drug uptake in BALB/c mouse myocardium at 10 mg/kg, po administered via gavage every 24 hrs for 7 days measured 8 hrs post last dose by LC-MS/MS analysis; type: ADME, organism-based; conditions: read-out: Drug uptake; method in brief: as §1
[11] = AUC (0 to 24 hrs) in BALB/c mouse plasma at 10 mg/kg, po administered via gavage every 24 hrs for 7 days measured post last dose by LC-MS/MS analysis; type: ADME, organism-based; set-up: dose 10 mg/kg, time < 24 hr, route oral; method in brief: as §1
[12] = AUC (0 to 24 hrs) in BALB/c mouse myocardium at 10 mg/kg, po administered via gavage every 24 hrs for 7 days measured post last dose by LC-MS/MS analysis; type: ADME, organism-based; set-up: time < 24 hr, dose 10 mg/kg, route oral; method in brief: as §1
[13] = Plasma concentration in Sprague-Dawley rat at 10 mg/kg, po administered via gavage every 24 hrs measured at 1 hr post dose by LC-MS/MS analysis; type: ADME, organism-based
Method in brief: (§2)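 Male Sprague-Dawley rats, daily oral dosing at 10 mg/kg. Plasma sampled at 1, 2, 4, 8 and 24 h after dosing, n = 3 per timepoint. Myocardium measured at 1 and 8 h. Myocardium:plasma ratio taken from drug concentration.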

[14] = Plasma concentration in Sprague-Dawley rat at 10 mg/kg, po administered via gavage every 24 hrs measured at 2 hrs post last dose by LC-MS/MS analysis; type: ADME, organism-based; method in brief: as §2
[15] = Plasma concentration in Sprague-Dawley rat at 10 mg/kg, po administered via gavage every 24 hrs measured at 4 hrs post last dose by LC-MS/MS analysis; type: ADME, organism-based; method in brief: as §2
[16] = Plasma concentration in Sprague-Dawley rat at 10 mg/kg, po administered via gavage every 24 hrs measured at 8 hrs post last dose by LC-MS/MS analysis; type: ADME, organism-based; method in brief: as §2
[17] = Drug uptake in Sprague-Dawley rat myocardium at 10 mg/kg, po administered via gavage every 24 hrs measured at 1 hr post last dose by LC-MS/MS analysis; type: ADME, organism-based; conditions: read-out: Drug uptake; method in brief: as §2
[18] = Drug uptake in Sprague-Dawley rat myocardium at 10 mg/kg, po administered via gavage every 24 hrs measured at 8 hrs post last dose by LC-MS/MS analysis; type: ADME, organism-based; conditions: read-out: Drug uptake; method in brief: as §2
[19] = Ratio of drug level in myocardium to plasma in BALB/c mouse at 10 mg/kg, po administered via gavage every 24 hrs for 7 days measured 1 hr post last dose by LC-MS/MS analysis; type: ADME, organism-based; conditions: myocardium and plasma; method in brief: as §1
[20] = Ratio of drug level in myocardium to plasma in BALB/c mouse at 10 mg/kg, po administered via gavage every 24 hrs for 7 days measured 4 hrs post last dose by LC-MS/MS analysis; type: ADME, organism-based; conditions: myocardium and plasma; method in brief: as §1
[21] = Ratio of drug level in myocardium to plasma in BALB/c mouse at 10 mg/kg, po administered via gavage every 24 hrs for 7 days measured 8 hrs post last dose by LC-MS/MS analysis; type: ADME, organism-based; conditions: myocardium and plasma; method in brief: as §1
[22] = Ratio of drug level in myocardium to plasma in Sprague-Dawley rat at 10 mg/kg, po administered via gavage every 24 hrs measured at 1 hr post dose by LC-MS/MS analysis; type: ADME, organism-based; conditions: myocardium and plasma; method in brief: as §2
[23] = Ratio of drug level in myocardium to plasma in Sprague-Dawley rat at 10 mg/kg, po administered via gavage every 24 hrs measured at 8 hrs post dose by LC-MS/MS analysis; type: ADME, organism-based; conditions: myocardium and plasma; method in brief: as §2
[24] = Ratio of AUC (0 to 24 hrs) in myocardium to plasma in BALB/c mouse at 10 mg/kg, po administered via gavage every 24 hrs for 7 days measured post last dose by LC-MS/MS analysis; type: ADME, organism-based; conditions: myocardium and plasma, read-out: Ratio AUC; method in brief: as §1
Heart [25] = test: Cardioprotective activity in Langendorff perfused C57BL/6 mouse heart assessed as increase in cardiac contractility at 2 uM perfused for 30 mins in presence of high fat relative to control; type: functional
Method in brief: (§3)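 Isolated C57BL/6 hearts (25-30 g) retrogradely perfused at constant 80 mmHg, 37 °C, 95% O2/5% CO2, with modified Krebs containing 1.2 mM sodium palmitate conjugated to 3% BSA. After 10 min stabilisation, 30 min perfusion with control buffer or compound at 2 or 10 µM. LVdP/dt max and min derived from LV pressure over 40 min; mean ± SEM, n = 12-19, 1-way ANOVA with Bonferroni.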

Heart [26] = test: Cardioprotective activity in Langendorff perfused C57BL/6 mouse heart assessed as increase in cardiac relaxation at 2 uM perfused for 30 mins in presence of high fat relative to control; type: functional; method in brief: as §3

Sequence of CYP2D6 (P10635 whole entry): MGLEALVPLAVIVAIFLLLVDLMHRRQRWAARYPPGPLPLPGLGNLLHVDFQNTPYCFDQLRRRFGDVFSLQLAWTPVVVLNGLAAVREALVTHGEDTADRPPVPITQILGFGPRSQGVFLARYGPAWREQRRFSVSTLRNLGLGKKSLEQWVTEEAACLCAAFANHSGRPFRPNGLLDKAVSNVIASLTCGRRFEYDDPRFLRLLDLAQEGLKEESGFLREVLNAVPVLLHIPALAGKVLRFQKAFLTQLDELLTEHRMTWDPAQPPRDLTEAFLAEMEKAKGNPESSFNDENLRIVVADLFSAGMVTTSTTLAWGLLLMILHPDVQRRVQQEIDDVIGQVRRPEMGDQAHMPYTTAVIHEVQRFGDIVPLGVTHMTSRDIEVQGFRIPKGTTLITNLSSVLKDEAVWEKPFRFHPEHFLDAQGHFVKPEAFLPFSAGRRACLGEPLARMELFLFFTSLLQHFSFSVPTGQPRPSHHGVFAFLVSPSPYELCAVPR

In the case of `C1CCC(CC(C2CCCC2)C2CC2)NC1` (configuration not stated), the half-life at 3 µM [1] is reported as 0.45 h, the half-life at 3 µM [2] is reported as 3 min and the Stability [3] is reported as “Stable”.

In the case of `OC1CCC(C(CC2CCCCN2)C2CCCCC2)CC1` (configuration not stated), the IC50 [4] is reported as 475 µM.

For `C1CCC(C(CC2CCCCN2)C2CCOCC2)CC1` (configuration not stated), the half-life at 3 µM [1] was 1.4 h, the half-life at 3 µM [2] was 31 min and the half-life at 5 µM (CYP2D6) was 7 min. The IC50 [4] was 715 µM and the Stability [3] was “Stable”.

For `FC1(F)CCC(C(CC2CCCCN2)C2CCC(F)(F)CC2)CC1` (configuration not stated), the half-life at 3 µM [1] was greater than 66.7 h, the half-life at 3 µM [2] was greater than 1500 min and the half-life at 5 µM (CYP2D6) was greater than 150 min. For the same molecule, the IC50 [4] was 88 µM and the Stability [3] was “Stable”.

For `c1ccc(C(CC2CCCCN2)C2CCCCC2)cc1` (configuration not stated), the half-life at 3 µM [1] was 0.933 h, the half-life at 3 µM [2] was 4 min and the Stability [3] was “Stable”.

`C1CCC(C(CC2CCCCN2)C2CCCCC2)CC1` (racemic) [PERHEXILINE] gave a concentration at 1 h [5] of 664 ng/mL, a half-life at 3 µM [1] of 1.67 h and a half-life at 3 µM [2] of 21 min. The half-life at 5 µM (CYP2D6) was 14 min, the IC50 [4] was 11 µM and the concentration at 1 h [6] was 116 ng/mL. For the same molecule, the concentration at 4 h [7] was 28.3 ng/mL, the concentration at 8 h [8] was 6 ng/mL and the concentration at 4 h [9] was 126 ng/mL. The concentration at 8 h [10] was 29.2 ng/mL, the AUC at 24 h [11] was 876 ng·h/mL and the AUC at 24 h [12] was 2110 ng·h/mL. The concentration at 1 h [13] was 99.9 ng/mL, the concentration at 2 h [14] was 113 ng/mL and the concentration at 4 h [15] was 97.4 ng/mL. It also gave a concentration at 8 h [16] of 31.4 ng/mL, a concentration at 1 h [17] of 1900 ng/mL and a concentration at 8 h [18] of 361 ng/mL. For the same molecule, the Kp at 1 h [19] was 5.7, the Kp at 4 h [20] was 4.9 and the Kp at 8 h [21] was 4.8. It also gave a Kp at 1 h [22] of 19, a Kp at 8 h [23] of 11.5 and a Kp [24] of 2.4. The “fold change (FC)” value (Heart [25]) was 2.1 and the “fold change (FC)” value (Heart [26]) was 3.2.

For `FC1(F)CCCC(C(CC2CCCCN2)C2CCCCC2)C1` (configuration not stated), the half-life at 3 µM [1] was greater than 2.5 h, the half-life at 3 µM [2] was 35 min and the IC50 [4] was 215 µM. For the same molecule, the Stability [3] was “Stable”.

For `C1CCC(C(CC2CCCCN2)C2CCCCC2)CC1.O=C(O)/C=C\C(=O)O` (configuration not stated) [PERHEXILINE MALEATE], the half-life at 3 µM [1] was 1.63 h, the half-life at 3 µM [2] was 10 min and the IC50 [4] was 32 µM.

In the case of `C1CCC(C(C[C@@H]2CCCCN2)C2CCCCC2)CC1`, the half-life at 3 µM [1] is reported as 1.08 h, the half-life at 3 µM [2] is reported as 11 min and the IC50 [4] is reported as 14 µM.

In the case of `FC1CCC(C(CC2CCCCN2)C2CCCCC2)CC1` (configuration not stated), the half-life at 3 µM [1] is reported as 1.08 h, the half-life at 3 µM [2] is reported as 11 min and the half-life at 5 µM (CYP2D6) is reported as 16 min. For the same molecule, the Stability [3] was “Unstable”.
